Key:
[1] = Evaluated for antisickling activity, and initial HbS concentration was reported, values from different experiments (no. of runs=1); format: functional
Summary of the method: (§1)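 Hofrichter-type antigelling assay: the compound was made up as its sodium salt (0.18 M stock) in 0.15 M phosphate buffer, pH 7.4, with sodium bicarbonate. It was diluted with buffer and added to HbS (about 35 g % in 0.15 M phosphate), then dithionite (1.06 M stock) was added and the EPR tubes were sealed. Final drug levels were 5, 10, 20 and 40 mM. Initial HbS (g/dL) is the level after drug and dithionite addition, the same in all six tubes of a run.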

[2] = Control value of dHbS(no. of runs=1); format: functional
Summary of the method: (§2)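 Deoxy-HbS control tube with buffer in place of the compound: HbS in 0.15 M phosphate was deoxygenated with dithionite (1.06 M stock) in a sealed EPR tube. It was spun with each run's set of six tubes, alongside four drug tubes and a 40 mM phenylalanine standard. The value is the HbS solubility in g/dL, used as the denominator of the solubility ratio.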

[3] = Evaluated for antisickling activity, and ratio was calculated as solubility HbS (g/dL) / solubility HbS control(g/dL) at a concentration of 10 mM; format: functional
Summary of the method: (§3)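 Hofrichter-type antigelling assay. Acids were dissolved as sodium salts (sodium bicarbonate) at 0.18 M stock in 0.15 M phosphate, pH 7.4. Aliquots went into HbS (stock around 35 g%) with dithionite as deoxygenant; EPR tubes were sealed and spun. Final drug was 5, 10, 20 and 40 mM. Each six-tube run held a buffer-only deoxy-HbS control and a 40 mM phenylalanine standard. Ratio = soluble HbS with drug / control (g/dL).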

[4] = Evaluated for antisickling activity, and ratio was calculated as solubility HbS (g/dL) / solubility HbS control(g/dL) at a concentration of 20 mM; format: functional; summary of the method: as §3
[5] = Evaluated for antisickling activity, and ratio was calculated as solubility HbS (g/dL) / solubility HbS control(g/dL) at a concentration of 5 mM; format: functional; summary of the method: as §3
[6] = Evaluated for antisickling activity, and ratio was calculated as solubility HbS compound (g/dL) / solubility HbS control(g/dL) at a concentration of 40 mM; format: functional; summary of the method: as §3
[7] = Compound was evaluated for antisickling activity, and initial HbS concentration was reported, values from different experiments (no. of runs=3); format: functional; summary of the method: as §1
[8] = Control value of dHbS(no. of runs=3); format: functional; summary of the method: as §2
[9] = Control value of dHbS (no. of runs=1); format: functional; summary of the method: as §2
[10] = Compound was evaluated for antisickling activity, and initial HbS concentration was reported, values from different experiments (no. of runs=1)
[11] = Evaluated for antisickling activity, and initial HbS concentration was reported, values from different experiments (no. of runs=2); format: functional; summary of the method: as §1
[12] = Control value of dHbS(no. of runs=2); format: functional; summary of the method: as §2
[13] = Compound was evaluated for antisickling activity, and initial HbS concentration was reported, values from different experiments (no. of runs=1); format: functional; summary of the method: as §1
[14] = Control value of dHbS (no. of runs=2); format: functional; summary of the method: as §2
[15] = Compound was evaluated for antisickling activity, and ratio was calculated as solubility HbS compound (g/dL) / solubility HbS control(g/dL) at a concentration of 40 mM (for 173 assays); format: functional
Summary of the method: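 Phenylalanine reference standard at 40 mM, included in every six-tube set of the sealed-tube dithionite-deoxygenated HbS sedimentation solubility assay, pH 7.4 phosphate. Ratio = soluble HbS with Phe / soluble HbS in the buffer control (g/dL). Reported as mean and standard deviation over 173 assays.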

CCCCCCCC(=O)Nc1cc(OCC(=O)O)cc(C(=O)O)c1
Concentration [1]: 24.3 g/dL
Control value [2]: 16.3 g/dL
Ratio [3]: 1.1
Ratio [4]: 1.23
Ratio [5]: 1.04
Ratio [6]: 1.43

O=C(O)c1ccccc1OC(=O)C1CCCN1C(=O)COc1ccccc1 (stereo unspecified)
Concentration [1]: 24 g/dL
Control value [2]: 17.1 g/dL
Ratio [3]: 1.02
Ratio [4]: 1.02
Ratio [5]: 0.987
Ratio [6]: 1.08

CC(C)(Oc1ccc(CCNC(=O)c2ccc(Cl)cc2)cc1)C(=O)O
Concentration [7]: 24.8 g/dL
Control value [8]: 18.2 g/dL
Ratio [3]: 0.932
Ratio [4]: 0.981
Ratio [5]: 0.954
Ratio [6]: 1.2

CCC(=O)Nc1cc(OCC(=O)O)cc(C(=O)O)c1
Concentration [1]: 24.3 g/dL
Control value [2]: 16.6 g/dL
Ratio [3]: 1.03
Ratio [4]: 1.07
Ratio [5]: 1
Ratio [6]: 1.15

CC(C)(C)C(=O)N1CCCC1C(=O)Oc1ccccc1C(=O)O (stereo unspecified)
Concentration [1]: 22.9 g/dL
Control value [2]: 16.5 g/dL
Ratio [3]: 1
Ratio [4]: 1.03
Ratio [5]: 0.993
Ratio [6]: 1.08

O=C(O)COc1cc(NC(=O)c2ccc(Br)cc2)cc(C(=O)O)c1
Concentration [1]: 24 g/dL
Control value [2]: 17.4 g/dL
Ratio [3]: 1.08
Ratio [4]: 1.24
Ratio [5]: 1.02
Ratio [6]: 1.32

O=C(O)COc1cc(NC(=O)c2ccc(Cl)cc2)cc(C(=O)O)c1
Control value [9]: 17.1 g/dL
Ratio [3]: 1.16
Ratio [4]: 1.34
Ratio [5]: 1.07
Ratio [6]: 1.38
Concentration [10]: 24 g/dL

O=C(O)c1ccccc1OC(=O)C1CCCN1C(=O)c1ccccc1 (stereo unspecified)
Concentration [11]: 24.5 g/dL
Control value [12]: 17.2 g/dL
Ratio [3]: 1
Ratio [4]: 1.01
Ratio [5]: 0.999
Ratio [6]: 1.03

O=C(O)c1ccccc1OC(=O)C1CCCN1C(=O)CCc1ccccc1 (stereo unspecified)
Concentration [13]: 23.4 g/dL
Ratio [3]: 0.988
Ratio [4]: 0.983
Ratio [6]: 0.951

O=C(O)COc1cc(NC(=O)c2ccccc2)cc(C(=O)O)c1
Concentration [11]: 23.8 g/dL
Control value [12]: 17.4 g/dL
Ratio [3]: 1.09
Ratio [4]: 1.16
Ratio [5]: 1.06
Ratio [6]: 1.37

CC(C)(C)C(=O)N1CCCC1C(=O)O (stereo unspecified)
Concentration [1]: 22.9 g/dL
Control value [2]: 16.1 g/dL
Ratio [3]: 1.05
Ratio [4]: 1.05
Ratio [5]: 1.03
Ratio [6]: 1.07

O=C(O)C1CCCN1C(=O)Cc1ccccc1 (stereo unspecified)
Concentration [11]: 24.5 g/dL
Control value [14]: 17.6 g/dL
Ratio [3]: 1.01
Ratio [4]: 1.06
Ratio [5]: 1
Ratio [6]: 1.13

O=C(O)c1ccccc1OC(=O)C1CCCN1C(=O)CCC(O)c1ccccc1 (stereo unspecified)
Concentration [11]: 24.5 g/dL
Control value [12]: 17.6 g/dL
Ratio [3]: 0.98
Ratio [4]: 1
Ratio [5]: 0.99
Ratio [6]: 1.15

N[C@@H](Cc1ccccc1)C(=O)O
Concentration [11]: 24.5 g/dL
Control value [12]: 17.3 g/dL
Ratio [15]: 1.18
Ratio [3]: 1.05
Ratio [4]: 1.09
Ratio [5]: 1.04
Ratio [6]: 1.18

O=C(O)COc1cc(NC(=O)c2ccc(Cl)c(Cl)c2)cc(C(=O)O)c1
Concentration [7]: 24.8 g/dL
Control value [8]: 16.9 g/dL
Ratio [3]: 1.19
Ratio [4]: 1.35
Ratio [5]: 1.09
Ratio [6]: 1.45

O=C(O)c1ccccc1OC(=O)C1CCCN1C(=O)Cc1ccccc1 (stereo unspecified)
Concentration [1]: 24.6 g/dL
Control value [2]: 17.1 g/dL
Ratio [3]: 1.03
Ratio [4]: 1.05
Ratio [5]: 1.03
Ratio [6]: 1.15

CC(C)(C)CC(=O)N1CCCC1C(=O)Oc1ccccc1C(=O)O (stereo unspecified)
Concentration [11]: 28.3 g/dL
Control value [12]: 17.6 g/dL
Ratio [3]: 1.02
Ratio [4]: 0.995
Ratio [5]: 0.991
Ratio [6]: 1.05
